# Screening data: PubChem BioAssay, several laboratories
# TNAP act hi DEA = increases human TNAP activity under high phosphate acceptor concentration; P05186; purified TNAP, CDP-star luminescence, 1 M DEA, 30 min; active compounds read high; 0 = EDTA background, 1 = DMSO-only activity; activation factor at 20 µM; 200,000 tested, under 10 active;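 active = activation factor at least 2 at 20 µM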
# Target sequence (P05186 whole entry, looked up): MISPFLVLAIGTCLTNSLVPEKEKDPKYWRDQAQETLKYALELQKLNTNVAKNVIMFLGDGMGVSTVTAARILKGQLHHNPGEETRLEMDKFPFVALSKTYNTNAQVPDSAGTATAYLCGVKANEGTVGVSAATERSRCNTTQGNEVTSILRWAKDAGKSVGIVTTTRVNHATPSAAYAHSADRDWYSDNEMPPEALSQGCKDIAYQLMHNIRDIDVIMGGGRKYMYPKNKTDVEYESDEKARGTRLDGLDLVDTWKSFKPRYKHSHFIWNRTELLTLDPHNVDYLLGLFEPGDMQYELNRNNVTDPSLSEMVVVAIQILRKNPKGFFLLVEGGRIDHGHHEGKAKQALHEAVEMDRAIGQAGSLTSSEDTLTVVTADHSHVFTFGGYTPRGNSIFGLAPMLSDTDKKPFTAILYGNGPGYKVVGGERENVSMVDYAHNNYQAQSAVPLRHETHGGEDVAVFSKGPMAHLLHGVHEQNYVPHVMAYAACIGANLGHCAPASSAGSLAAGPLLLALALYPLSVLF
#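 Control set: EDTA negative control, DMSO positive control / Assay system: human TNAP / Quantity: TNAP 1/800 final / Evaluation: TNAP activation factor scaled between EDTA and DMSO control wells / Measured by: luminescent substrate turnover signal / Compound dosing: one dose, 20 µM / Times: 30 min enzyme reaction at room temperature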
# bCat KO growth = beta-catenin-lacking colon tumor cell growth suppression; HCT116 beta-catenin knockout viability, CellTiter-Glo, 60 h; active compounds read low; viability, % at 10 µM; actives 1.5% (n = 140,000);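 active = viability at or under a set limit, the compound median less 4 SD, cut at about 6% in these data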;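 note: 0% = Hyamine 1622 control at 20 µM and 100% = untreated cell control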
# TNAP inh no acc = blocks human TNAP activity with no phosphate acceptor present; P05186; inhibition, % at 20 µM; purified TNAP, CDP-star luminescence, 30 min; actives 0.26% (n = 200,000);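 active = tissue-nonspecific alkaline phosphatase inhibition above about 50% at 20 µM in the single-dose screen, limit read from the data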;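 note: 0% = DMSO negative control and 100% = EDTA positive control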
# L major viab = Leishmania major promastigote growth inhibition | Leishmania major promastigotes, resazurin fluorescence viability | inhibition, % at 10 µM | actives 9% (n = 200,000) | AID 1063; in the data active = inhibition above about 50%;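 note: promastigotes grown with compound for 44 hours at 28 °C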
# TNAP inh hiacc = blocks human TNAP under high phosphate acceptor concentration; P05186; purified TNAP, CDP-star luminescence, 1 M DEA; inhibition, % at 20 µM; actives 0.03% (n = 200,000);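 active = over 50% inhibition of tissue-nonspecific alkaline phosphatase at 20 µM in the single-dose screen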;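 note: plate controls were DMSO wells for no effect and EDTA-quenched wells as full inhibition for full effect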
# HCT116 PTEN-null = growth suppressors of cells with PTEN tumor suppressor deletion | HCT116 PTEN-null viability, CellTiter-Glo, 60 h; active compounds read low | viability, % at 10 µM | actives 1.2% (n = 140,000) | AID 827;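 active = viability at or below a set limit, 4 SD under the median of all tested compounds, cut at about 3.7% in these data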;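 note: PTEN knockout HCT116 line with beta catenin targeted HCT116 as companion control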
# An asterisk follows results filed as active; / = no result given. Rows were chosen to be rich in hits. Some 9.6% of all compounds tested hit in one or more screens of this group.
SMILES,TNAP act hi DEA,bCat KO growth,TNAP inh no acc,L major viab,TNAP inh hiacc,HCT116 PTEN-null
O=[N+]([O-])c1nn(-c2ccc3c(c2)OCCO3)n(O)c1=NCCC1=CCCCC1,1,/,0,63*,4,/
O=C(C1CCN(C2CC(=O)N(Cc3ccccc3)C2=O)CC1)N1CCCCCC1 (centres undefined),1,102,-9,87*,-4,92
O=c1[nH]c(/C(Cl)=C/c2c(F)cccc2Cl)nc2cc(Cl)ccc12,1,19,-6,79*,-1,11
Cc1ccccc1N1CCN(S(=O)(=O)c2ccccc2)CC1,1,89,-7,31,1,88
C=CCNC(=S)N/N=C/c1cn(-c2ccccc2)nc1-c1ccc(OC)cc1,1,71,9,6,2,78
CCOC(=O)c1c2ccc(OCC(=O)NN)cc2n2ccccc12,1.2,/,-45,6,-16,/
CC1CC(C)(C)NC(=S)N1CC(=O)N1CCN(Cc2ccc3c(c2)OCO3)CC1 (centres undefined),1,/,0,-5,1,/
COc1ccc(CCNC(=O)COc2ccc(S(=O)(=O)NC3CCCCC3)cc2Cl)cc1,1,8,5,75*,-2,6
O=c1c(OC2OC(CO)C(O)C(O)C2O)c(-c2ccc(O)c(O)c2)oc2cc(O)cc(O)c12 (centres undefined),0.9,102,40,-5,14,89
O=C(N/N=C\c1ccc([N+](=O)[O-])o1)C1COc2ccccc2O1 (centres undefined),0.9,/,10,100*,7,/
Cc1cc(Br)ccc1OCCCCN1CCCCC1,1,/,-6,100*,-3,/
O=C(NC(CC(=O)N1CCN(c2ccc([N+](=O)[O-])cc2)CC1)c1ccccc1)c1ccccc1Cl (centres undefined),1,83,-2,83*,4,85
COc1ccc(/C=N/NC(=O)c2nc(-c3ccccc3)cc(-c3ccccc3)n2)cc1O,1,54,8,99*,4,36
Cc1ccc(N2CC(c3nc4ccccc4n3C)CC2=O)cc1C (centres undefined),1,93,0,0,-3,83
O=C(Cn1c(=O)oc2ccccc21)N1CCN(c2ccccc2)CC1,1,98,-4,-1,1,87
CCCCCCCC[n+]1cccc(C(=O)N(CC)CC)c1,1,89,-3,61*,-3,89
CCc1cccc2c(C(=O)CSc3nncn3-c3ccc(OC)cc3)c[nH]c12,1,83,0,53*,2,95
Cc1cc(NCCCN2CCOCC2)n2nc(C)c(-c3ccccc3)c2n1,1.1,67,-11,66*,-8,80
Cc1ccc(C)c(OCC(=O)Nc2ccc3c(c2)OCO3)c1,1,86,-11,82*,-3,86
COC(=O)c1cc(NC(=O)Nc2ccccc2)ccc1Cl,1,85,0,22,-4,92
COc1ccccc1/C(C)=N/NC(=S)NCc1ccccc1,1,/,-77,3,-4,/
CCn1ncc(CNC(=O)c2cccc([N+](=O)[O-])c2)c1C,1,102,-13,-4,-3,103
COc1cccc(NC(=O)N2CCN(c3nnnn3-c3ccccc3)CC2)c1,1,/,-8,17,-1,/
COc1cc(Cl)cc2c1Sc1ccccc1/C2=C/CCN(C)C,1,2.2*,-6,59*,0,4
O=C(CCNc1ccc(F)cc1)c1ccco1,1.1,64,-7,97*,-6,52
SMILES,TNAP act hi DEA,bCat KO growth,TNAP inh no acc,L major viab,TNAP inh hiacc,HCT116 PTEN-null
CCOc1ccc(-c2csc(/C(C#N)=C\c3ccc(O)c([N+](=O)[O-])c3)n2)cc1,0.7,5.5*,16,-3,32,5
CC(=O)c1cccc(NC(=O)Cn2nc(-c3ccc(Cl)cc3)ccc2=O)c1,1,/,-4,-7,-1,/
O=C(COC(=O)C1=COCCO1)Nc1ccc(OC(F)F)cc1,1,/,-11,-3,-1,/
COc1ccc(Cn2nnnc2C(c2cccs2)N2CCCCCC2)cc1 (centres undefined),1.1,63,-11,57*,-5,64
O=[N+]([O-])c1c(NCCCO)cc(N2CCN(Cc3ccc4c(c3)OCO4)CC2)c2nonc12,1,73,1,1,1,69
COc1ccc(N=c2cc(-c3ccc(O)cc3)oc3ccccc23)cc1,1,26,-6,81*,4,22
Cc1ccc(NS(=O)(=O)c2cc(C(=O)Nc3cccc([N+](=O)[O-])c3)ccc2C)cc1,1,16,-27,67*,0,11
Cc1cc(=O)[nH]c(Nc2c(C)n(C)n(-c3ccccc3)c2=O)n1,1,93,-12,-4,-4,94
Cn1c(-c2c(N)n(-c3ccccc3)c3nc4ccccc4nc23)nc2ccccc21,1,45,-59,75*,-3,53
COc1ccc(Cc2nnc(SCC(=O)N3CCc4ccccc4C3)o2)cc1,1.1,78,-24,-2,-8,95
CCC(=O)n1nc(-c2ccc(OC)cc2)nc1N,1,90,51*,-4,-3,83
O=C(/C=C/c1ccccc1)Nn1cnc2ccccc2c1=O,1.1,93,-11,-7,-6,106
CCCNC(=O)CNC(=S)N(Cc1cc(OC)c(OC)c(OC)c1)C1CCCC1,1,99,-15,54*,-3,95
Cc1ccc(C)c2[nH]c(=O)c(C(c3nnnn3Cc3ccco3)N3CCc4ccccc4C3)cc12 (centres undefined),1,66,-8,94*,-4,68
CCN1CCCc2cc(CN(CCN3CCOCC3)C(=S)Nc3cc(F)cc(F)c3)ccc21,1,/,-9,4,-4,/
CN(CC(=O)OCC(=O)c1c(N)n(C)c(=O)n(C)c1=O)S(=O)(=O)c1ccc(Cl)cc1,1,88,-10,-3,4,92
Cc1cc(C(C#N)c2ccccc2F)n2ncnc2n1 (centres undefined),1,/,-4,-8,0,/
CN1CCN(S(=O)(=O)c2ccc(N3CCN(C(c4ccccc4)c4ccccc4)CC3)nc2)CC1,1,/,0,100*,-3,/
CC1=CCC2([N+](=O)[O-])CN(CC(=O)O)CC1([N+](=O)[O-])C2 (centres undefined),1.1,92,-6,-4,-7,97
